# The source made the active and inactive calls.
# Columns and labels:
# Plasma [1] = experiment: Anticoagulant activity in rabbit plasma assessed as prothrombin time at 2 mM after 2 mins; format: functional, Oryctolagus cuniculus
# How it was run: (§1)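 Rabbit plasma was preincubated 2 min at 37 °C with compound dissolved in 0.05 M Tris buffer plus Tris/0.1 M NaCl, pH 7.5. Clotting was triggered with thromboplastin-calcium reagent and read on a fibrometer. Clotting time is in seconds, mean ± SD (n = 3-5), with Student's t-test against control. A cut-off of >300 s was scored as no clotting.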
# Plasma [2] = experiment: Anticoagulant activity in rabbit plasma assessed as thrombin time at 2 mM after 2 mins; format: functional, Oryctolagus cuniculus
# How it was run: (§2)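 Rabbit plasma, 0.05 M Tris buffer and compound in Tris were preincubated for 2 min at 37 °C. Clotting was started with bovine thrombin (3-4 NIH units/mL) and timed on a fibrometer. Clotting time is in seconds, mean ± SD (n = 3-5), with Student's t-test against control. Clotting beyond 300 s was scored as no clotting.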
# Prothrombin [3] = molecular target: T1, Prothrombin (Bos taurus, UniProt P00735); experiment: Inhibition of bovine thrombin-catalyzed hydrolysis of S-2238
# How it was run: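 Bovine plasma thrombin (0.19 NIH units/mL solution) in 0.05 M Tris with 0.1 M NaCl (pH 7.5) was preincubated with compound for 2 min at 37 °C. S-2238 was added as a 0.66 mM solution to start the reaction. p-Nitroaniline release was followed at 405 nm over 5 min and expressed as % inhibition. IC50 is the concentration that inhibits 50% of initial activity. Mean of three experiments.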
# Prothrombin (Bos taurus) [4] = molecular target: Prothrombin (Bos taurus) (UniProt P00735); experiment: Inhibition of bovine thrombin at 200 uM by Lineweaver-Burke plot analysis
# How it was run: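 Bovine plasma thrombin at a fixed 0.19 NIH units/mL was tested in 0.05 M Tris with 0.1 M NaCl (pH 7.5) at 37 °C, with S-2238 at 0.6 to 1.7 mM. Compound and enzyme were preincubated for under 2 min before substrate was added. Initial rates were plotted as Lineweaver-Burk plots and fitted by linear regression to give the inhibition type and Ki. Mean of three.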
# Plasma [5] = experiment: Anticoagulant activity in rabbit plasma assessed as activated partial thromboplastin time at 2 mM after 2 mins; format: functional, Oryctolagus cuniculus
# How it was run: (§3)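 Rabbit plasma with test compound in 0.05 M Tris buffer was incubated with APTT reagent for 2 min at 37 °C. Clotting was started with 25 mM CaCl2 and timed on a fibrometer. Clotting time is in seconds, mean ± SD (n = 3-5), compared with control by Student's t-test. Clotting beyond 300 s was scored as no clotting.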
# Prothrombin [6] = molecular target: T1, Prothrombin; experiment: Inhibition of bovine thrombin-catalyzed hydrolysis of fibrinogen
# How it was run: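 Compound at various concentrations was preincubated with thrombin (0.05 NIH units/mL solution) for 3 min at 37 °C. The reaction was started with fibrinogen (2 mg/mL solution). Clot turbidity was read at 405 nm for 5 min and velocities were taken as mOD/min. IC50 is the concentration that inhibits 50% of initial activity. Mean of three experiments.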
# Coagulation factor X [7] = molecular target: T2, Coagulation factor X (Homo sapiens, UniProt P00742); experiment: Inhibition of human factor 10a-catalyzed hydrolysis of S-2222
# T2 sequence (P00742 41-179 limits assumed): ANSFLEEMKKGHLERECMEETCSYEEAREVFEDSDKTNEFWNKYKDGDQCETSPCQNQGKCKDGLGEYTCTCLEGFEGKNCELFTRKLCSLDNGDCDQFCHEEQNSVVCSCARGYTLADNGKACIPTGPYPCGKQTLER
# T2 sequence (P00742 235-488 limits assumed): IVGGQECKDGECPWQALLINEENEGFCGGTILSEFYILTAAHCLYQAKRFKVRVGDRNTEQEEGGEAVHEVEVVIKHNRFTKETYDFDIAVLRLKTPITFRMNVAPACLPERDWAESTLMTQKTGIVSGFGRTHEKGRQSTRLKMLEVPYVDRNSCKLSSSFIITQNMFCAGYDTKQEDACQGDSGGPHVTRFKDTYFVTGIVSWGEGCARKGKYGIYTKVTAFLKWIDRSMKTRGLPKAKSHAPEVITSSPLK
# How it was run: (§4)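 Compound and 0.20 mM S-2222 were mixed in 0.05 M Tris/0.1 M NaCl, pH 8.3. Reaction was started with factor Xa (50 ng/mL) and 4-nitroanilide release was read at 405 nm over 5 min at 37 °C. IC50 is the concentration giving 50% inhibition of initial activity, mean ± SD of three experiments. Ki was determined with S-2222 at 0.04-0.20 mM.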
# Plasma [8] = experiment: Anticoagulant activity in rabbit plasma assessed as activated partial thromboplastin time at 0.1 mM after 2 mins; format: functional, Oryctolagus cuniculus; settings: in the assay text read “1 mM” for “0.1 mM”; how it was run: as §3
# Plasma [9] = experiment: Anticoagulant activity in rabbit plasma assessed as thrombin time at 0.1 mM after 2 mins; format: functional, Oryctolagus cuniculus; settings: in the assay text read “1 mM” for “0.1 mM”; how it was run: as §2
# Plasma [10] = experiment: Anticoagulant activity in rabbit plasma assessed as thrombin time at 0.5 mM after 2 mins; format: functional, Oryctolagus cuniculus; how it was run: as §2
# Plasma [11] = experiment: Anticoagulant activity in rabbit plasma assessed as prothrombin time at 0.1 mM after 2 mins; format: functional, Oryctolagus cuniculus; settings: in the assay text read “1 mM” for “0.1 mM”; how it was run: as §1
# Coagulation factor X [12] = molecular target: T2, Coagulation factor X; experiment: Inhibition of human factor 10a; how it was run: as §4
# Plasma [13] = experiment: Anticoagulant activity in rabbit plasma assessed as activated partial thromboplastin time at 0.5 mM after 2 mins; format: functional, Oryctolagus cuniculus; how it was run: as §3
# Plasma [14] = experiment: Anticoagulant activity in rabbit plasma assessed as prothrombin time at 0.5 mM after 2 mins; format: functional, Oryctolagus cuniculus; how it was run: as §1
# Prothrombin [15] = molecular target: T1, Prothrombin; experiment: Inhibition of bovine thrombin by Lineweaver-Burke plot analysis
# How it was run: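 Bovine plasma thrombin (0.19 NIH units/mL) was run in 0.05 M Tris/0.1 M NaCl, pH 7.5, at 37 °C. It was preincubated with compound for under 2 min, and the reaction was started with S-2238 at 0.6-1.7 mM. Initial rates were taken as p-nitroaniline release at 405 nm. Inhibition type and Ki came from linear-regression Lineweaver-Burk plots.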
# Prothrombin (Bos taurus) [16] = molecular target: Prothrombin (Bos taurus) (UniProt P00735); experiment: Inhibition of bovine thrombin upto 100 uM
# How it was run: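 Bovine plasma thrombin (0.19 NIH units/mL) in Tris/0.1 M NaCl, pH 7.5, was preincubated 2 min at 37 °C with compound in 0.1% DMSO, which also served as vehicle control. Reaction was started with S-2238 (0.66 mM, as added) and read as the rise in A405 over 5 min. Results are percent inhibition of thrombin activity.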
SMILES,IC50 (Prothrombin [3]),Activity (Prothrombin (Bos taurus) [4]),IC50 (Prothrombin [6]),Activity (Prothrombin (Bos taurus) [16]),PT (Plasma [1]),TT (Plasma [2]),APTT (Plasma [5]),other results
COc1cc(C(=O)OC[C@H]2O[C@@H](OC(=O)c3cc(OC)c(OC)c(OC)c3)[C@H](OC(=O)c3cc(OC)c(OC)c(OC)c3)[C@@H](OC(=O)c3cc(OC)c(OC)c(OC)c3)[C@@H]2OC(=O)c2cc(OC)c(OC)c(OC)c2)cc(OC)c1OC,,,,inactive,,,,
COc1cc2c(c(OC)c1OC)-c1c(cc(OC)c(OC)c1OC)C(=O)O[C@H]1[C@@H]3OC(=O)c4cc(OC)c(OC)c(OC)c4-c4c(cc(OC)c(OC)c4OC)C(=O)O[C@H]3C(OC)O[C@@H]1COC2=O (stereo not given in full),,,,inactive,,,,

# The next lines start with results.
IC50 (Prothrombin [3]),Activity (Prothrombin (Bos taurus) [4]),IC50 (Prothrombin [6]),Activity (Prothrombin (Bos taurus) [16]),SMILES,PT (Plasma [1]),TT (Plasma [2]),APTT (Plasma [5]),other results
> 200000 nM,inactive,> 200000 nM,,O=C1O[C@H]2[C@H](O)[C@@H](CO)OC(O)[C@@H]2OC(=O)c2cc(O)c(O)c(O)c2-c2c1cc(O)c(O)c2O (stereo not given in full),10 s,9.43 s,39.9 s,
> 200000 nM,inactive,> 200000 nM,,O=C(OC[C@H]1OC(O)[C@H](OC(=O)c2cc(O)c(O)c(O)c2)[C@@H](O)[C@@H]1O)c1cc(O)c(O)c(O)c1 (stereo not given in full),11.1 s,10.7 s,40.8 s,
190 nM,,26 nM,,O=C1OC[C@@H](O)[C@H]([C@@H]2OC(=O)c3cc(O)c(O)c(O)c3-c3c(O)c(O)c(O)c4c3C(=O)O[C@H]2[C@H]4O)OC(=O)c2cc(O)c(O)c(O)c2-c2c1cc(O)c(O)c2O,,,,IC50 (Coagulation factor X [7]): 280 nM; APTT (Plasma [8]): >300 s; TT (Plasma [9]): >300 s; TT (Plasma [10]): 16.2 s; PT (Plasma [11]): >300 s; Ki (Coagulation factor X [12]): 690 nM; APTT (Plasma [13]): 31.6 s; PT (Plasma [14]): 13.9 s; Ki (Prothrombin [15]): 830 nM

# — ChEMBL document CHEMBL1151307, “Effects of tannins from Geum japonicum on the catalytic activity of thrombin and factor Xa of blood coagulation cascade” (J Nat Prod, 1998)
